Data on three molecules can be found in ChEMBL document CHEMBL1156524, “Profiling the enzymatic properties and inhibition of human complement factor B” (J Biol Chem, 2007).

The species entered for assay [1] is Homo sapiens. Briefly: Inhibition of human C3bBb convertase assessed as C3 cleavage at 1 mM after 30 mins by 7% gel analysis. The essentials: (§1)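 Native C3 convertase formed in situ: C3 (10 µg), human factor B (0.5 µg) and factor D (0.05 µg) incubated 30 min at 37 °C in 32 µL PBS pH 7.4 with 1 mM MgCl2 and 154 mM NaCl, plus buffer or inhibitor (0.25–1.0 mM). Cleavage of C3 to C3a read by SDS-PAGE, 2.5 µg C3/well on 7% gel and 5 µg C3/well on 12% gel.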

The species named for assay [2] is Homo sapiens. Briefly: Inhibition of human C3bBb convertase assessed as C3 cleavage at 1 mM after 30 mins by 12% gel analysis. The method in brief:
as §1

Assay [3] has as its target T1, Complement factor B (Homo sapiens, UniProt P00751). Briefly: Inhibition of human complement factor B. The essentials: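 Chromogenic assay: 50 nM factor B, 0.5 mM Ac-SHLGLAR-pNA, 100 mM glycine-HCl pH 9.5, 37 °C. Eleven inhibitor concentrations from 1 µM to 1 mM. pNA release monitored at 405 nm; buffer alone as positive control.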
For assay [4], the species on record is Homo sapiens. Briefly: Inhibition of human C3bBb convertase assessed as C3 cleavage after 30 mins by 12% gel analysis. The method in brief:
(§2)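 Native convertase assembled in situ: C3 10 µg, factor B 0.5 µg and factor D 0.05 µg, 30 min at 37 °C in PBS pH 7.4 with 1 mM MgCl2 and 154 mM NaCl. Inhibitor at 0.25, 0.5 and 1.0 mM; leupeptin and PMSF at 1.0 mM as controls. C3 to C3a cleavage read on 7% or 12% gels.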

In assay [5] the target is T1, Complement factor B. Briefly: Inhibition of human C3 convertase assessed as C3a formation after 30 mins by 7% gel analysis. The method in brief:
(§3)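 Convertase (CVF.Bb) preformed from cobra venom factor 12 µg, factor B 8 µg and factor D 0.2 µg in PBS pH 7.4 with 1 mM MgCl2, 1 h at 37 °C, then diluted with PBS containing 20 mM EDTA. C3 10 µg plus convertase incubated 30 min at 37 °C in PBS pH 7.4 with buffer or inhibitor at 0.01–0.5 mM. C3a formation read on gels loaded with 2.5 µg C3/well (7%) or 5.0 µg (12%).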

The target in assay [6] is T1, Complement factor B. Briefly: Inhibition of human C3 convertase assessed as C3a formation after 30 mins by 12% gel analysis. The method in brief:
as §3

Assay [7] in a line: Inhibition of thrombin mediated cleavage of AcSHLGLAR-pNA. The method in brief:
(§4)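 Ac-SHLGLAR-pNA at 0.5 mM final in 10 mM Hepes, 10 mM Tris, 150 mM NaCl, 0.1% PEG, pH 7.4; 150 µL wells; read at 405 nm, 37 °C. Trypsin at 133 nM final, inhibitor at eleven 2-fold dilutions from 26.6 µM, in triplicate. Thrombin at 0.5 U per well, inhibitor at eleven 2-fold dilutions from 666 µM, in duplicate.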

Assay [8] has as its target T1, Complement factor B. Briefly: Inhibition of human complement factor B assessed as cleavage of C3 convertase to C3b at pH 10.2. The essentials: (§5)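 Purified factor B 4 µg with C3 10 µg, 3 h at 37 °C in 100 mM glycine-HCl pH 10.2 with 154 mM NaCl. Buffer or inhibitor at 0.01, 0.1, 0.25 or 0.5 mM. C3 cleavage products resolved on 7% and 12% gels.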
In assay [9] the target is T1, Complement factor B. Briefly: Inhibition of human complement factor B assessed as […] at pH 10.2. The method in brief:
as §5

In assay [10] the target is T1, Complement factor B. Briefly: Inhibition of human complement factor B at 100 uM. The method in brief:
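Competition format: 50 nM factor B with 100 µM inhibitor and Ac-SHLGLAR-pNA at 0.5, 2.5, 5 or 10 mM, in 100 mM glycine-HCl pH 9.5 at 37 °C. Absorbance increase followed at 405 nm.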

Assay [11] is filed under the species Homo sapiens. Briefly: Inhibition of human C3bBb convertase assessed as C3 cleavage after 30 mins by 7% gel analysis. The essentials: as §2
A short description of assay [12]: Inhibition of trypsin mediated cleavage of AcSHLGLAR-pNA. The essentials:
as §4

One may read the IC50 as the concentration needed to halve the response being measured.

Active and inactive are the calls of the source. No cut-off for these calls is given here. Residues, ends and D or L forms follow the SMILES beside them.

T1 sequence (P00751 whole entry): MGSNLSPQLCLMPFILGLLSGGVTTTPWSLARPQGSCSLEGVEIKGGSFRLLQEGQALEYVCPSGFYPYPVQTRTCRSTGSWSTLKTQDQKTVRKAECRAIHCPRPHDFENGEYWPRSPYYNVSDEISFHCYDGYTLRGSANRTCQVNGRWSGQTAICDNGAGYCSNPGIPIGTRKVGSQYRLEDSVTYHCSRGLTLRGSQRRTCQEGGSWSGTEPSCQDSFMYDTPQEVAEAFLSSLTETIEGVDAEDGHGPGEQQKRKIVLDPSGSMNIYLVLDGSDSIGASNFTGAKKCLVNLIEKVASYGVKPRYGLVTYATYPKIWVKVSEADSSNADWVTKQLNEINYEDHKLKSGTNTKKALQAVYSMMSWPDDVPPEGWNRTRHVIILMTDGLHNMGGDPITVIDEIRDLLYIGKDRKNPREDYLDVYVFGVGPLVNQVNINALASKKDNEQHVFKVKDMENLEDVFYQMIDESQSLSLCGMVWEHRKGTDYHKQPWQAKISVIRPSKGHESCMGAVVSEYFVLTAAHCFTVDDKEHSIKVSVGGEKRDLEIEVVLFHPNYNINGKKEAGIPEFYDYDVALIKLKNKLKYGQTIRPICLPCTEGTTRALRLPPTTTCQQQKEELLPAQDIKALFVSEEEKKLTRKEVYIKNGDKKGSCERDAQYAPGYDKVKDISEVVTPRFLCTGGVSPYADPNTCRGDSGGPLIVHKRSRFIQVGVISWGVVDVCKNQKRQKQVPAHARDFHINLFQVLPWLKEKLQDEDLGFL

In the case of `CC(=O)N[C@@H](CC(C)C)C(=O)N[C@@H](CC(C)C)C(=O)N[C@H](C=O)CCCNC(=N)N`, the outcome in the assay listed under Homo sapiens [1] and in the assay filed under Homo sapiens [2] was inactive.
Turning to `O=S(=O)(F)Cc1ccccc1`, the result in the assay filed under Homo sapiens [1] and in the assay listed under Homo sapiens [2] was inactive.
In the case of `CC(=O)N[C@@H](CO)C(=O)N[C@@H](Cc1cnc[nH]1)C(=O)N[C@@H](CC(C)C)C(=O)NCC(=O)N[C@@H](CC(C)C)C(=O)N[C@@H](C)C(=O)N[C@H](C=O)CCCNC(=N)N` (Ac-SHLGLAR-aldehyde), the values for the IC50 (at Complement factor B [3]; in assay [7]; in assay [12]) were 19 µM, 24 µM and 716 µM, respectively. Besides, the Activity result in the assay filed under Homo sapiens [4], at Complement factor B [5], at Complement factor B [6], on Complement factor B [9], on Complement factor B [10] and in the assay listed under Homo sapiens [11] was “Dose-dependent effect” each time. For the same molecule, on Complement factor B [8], the outcome was Active.
